Shown are actives, neighbours in structure and some others; about 12% of the full set was active somewhere.
ABCB1 block – ABCB1 efflux pump inhibitors, primary screen, cell-based, multiplex, flow cytometry, ABCG2 counter-screen | ATP-dependent translocase ABCB1 (Homo sapiens), P08183 | inhibition, % at 6.6 µM | 190,000 compounds, 0.067% hits | CCRF-Adr cells, JC-1 efflux; in the data active = inhibition above about 40%;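 also: higher value means more JC-1 retained so stronger ABCB1 efflux block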
Target sequence (P08183 whole entry, looked up): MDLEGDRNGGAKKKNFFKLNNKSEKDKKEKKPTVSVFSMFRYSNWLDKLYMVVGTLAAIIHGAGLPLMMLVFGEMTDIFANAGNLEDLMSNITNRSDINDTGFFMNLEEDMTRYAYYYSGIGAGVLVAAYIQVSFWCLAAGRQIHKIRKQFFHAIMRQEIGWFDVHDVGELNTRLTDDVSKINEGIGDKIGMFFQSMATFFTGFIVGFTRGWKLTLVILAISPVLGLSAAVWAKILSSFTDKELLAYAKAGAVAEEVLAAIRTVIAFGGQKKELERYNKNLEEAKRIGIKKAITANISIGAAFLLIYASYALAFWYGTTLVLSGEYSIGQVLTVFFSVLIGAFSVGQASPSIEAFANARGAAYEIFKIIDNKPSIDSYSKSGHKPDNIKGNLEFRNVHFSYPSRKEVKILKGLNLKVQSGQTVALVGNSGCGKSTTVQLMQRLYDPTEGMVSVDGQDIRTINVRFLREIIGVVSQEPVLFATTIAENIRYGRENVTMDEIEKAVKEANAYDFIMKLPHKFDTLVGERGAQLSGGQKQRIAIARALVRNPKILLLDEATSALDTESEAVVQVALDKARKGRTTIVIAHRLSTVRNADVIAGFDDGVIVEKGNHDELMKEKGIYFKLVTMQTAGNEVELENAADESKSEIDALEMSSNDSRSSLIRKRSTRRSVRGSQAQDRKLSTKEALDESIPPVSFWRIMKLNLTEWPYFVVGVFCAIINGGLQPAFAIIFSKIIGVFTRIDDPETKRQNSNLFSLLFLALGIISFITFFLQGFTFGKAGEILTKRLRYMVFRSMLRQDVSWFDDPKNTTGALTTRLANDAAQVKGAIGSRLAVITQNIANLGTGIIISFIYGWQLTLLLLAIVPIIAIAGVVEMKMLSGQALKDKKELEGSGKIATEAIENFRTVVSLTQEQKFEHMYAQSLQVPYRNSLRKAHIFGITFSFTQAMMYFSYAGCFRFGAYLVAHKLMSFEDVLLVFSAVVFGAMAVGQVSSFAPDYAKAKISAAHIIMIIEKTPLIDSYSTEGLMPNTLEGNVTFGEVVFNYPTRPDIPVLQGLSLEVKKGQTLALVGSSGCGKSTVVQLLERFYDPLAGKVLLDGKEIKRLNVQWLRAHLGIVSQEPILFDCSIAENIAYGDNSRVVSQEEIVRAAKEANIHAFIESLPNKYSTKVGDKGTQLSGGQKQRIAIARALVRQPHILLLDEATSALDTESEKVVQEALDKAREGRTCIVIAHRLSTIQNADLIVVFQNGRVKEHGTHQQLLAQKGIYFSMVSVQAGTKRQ
WT yeast gro inh – growth inhibition of WT strain, primary screen, mitochondrial fusion inhibitor project, WT and mutant strains, chemical genetic; mitochondrial fusion phenotypic screen; inhibition, % at 10 µM; 190,000 compounds, 2.1% hits; in the data active = inhibition above about 58%; tested in S. cerevisiae
RAM network inh – inhibitors of the yeast RAM network, primary screen, dse1pr::URA3 reporter, 5-FOA selection | S. cerevisiae dse1pr::URA3 reporter, 5-FOA growth OD615, 2 d; analog-sensitive cbk1-as2 kinase mutant strain | inhibition, % at 50 µM | 190,000 compounds, 1.8% hits | AID 868, 2007;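 active = inhibition above a set limit, 3 SD over mean compound inhibition, cut at about 8.4% in these data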;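 also: inhibition rescues growth on 5-FOA so higher OD means more RAM inhibition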
L major viab – Leishmania major promastigote growth inhibition, primary screen; Leishmania major promastigotes, resazurin fluorescence viability; inhibition, % at 10 µM; 200,000 compounds, 9% hits; AID 1063, 2008; in the data active = inhibition above about 50%;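 also: promastigotes grown with compound for 44 hours at 28 °C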
ABCG2 inh – ABCG2 efflux pump inhibitors, primary screen, multiplex with ABCB1, IgMXP3 cells, flow cytometry; inhibition, % at 6.6 µM; 190,000 compounds, 0.1% hits; Broad substrate specificity ATP-binding cassette transporter ABCG2 (Homo sapiens), Q9UNQ0; JC-1 efflux;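 active = inhibition above 80%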
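Read-out basis: Efflux inhibition in percent versus controls | Test system: ABCG2 IgMXP3 and barcoded ABCB1 CCRF-Adr cell mix | Quantity: 3 million cells/mL in well | Schedule: 10 min at 25 °C | Control set: Nicardipine as high control, DMSO as low control | Reagent: JC-1 as fluorescent efflux pump substrate | Signal: Flow cytometry of retained JC-1 fluorescence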
Lmaj promast 1uM – Leishmania major promastigote growth inhibition, confirmation, 1 µM repeat of primary hits; shares compounds with L major viab; L. major promastigote growth, resazurin fluorescence, 48 h; inhibition, % at 1 µM; 1,100 compounds, 13% hits;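 active = inhibition above about 50% in both repeat tests, limit read from the data; inconclusive = one repeat under the set limit, the other over it; inactive = both repeats under the set limit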
A number is an active result.

What do the screens show for `COc1ccc(S(=O)(=O)NCC2CCCN(C(=O)c3ccccc3)C2)cc1` (stereo not drawn)?
ABCB1 block: inactive; WT yeast gro inh: inactive; RAM network inh: inactive; L major viab: inactive; ABCG2 inh: inactive

How did Cc1ccccc1N1C(S)=C(C#N)C(=O)NC12CCCCC2 do in these assays?
WT yeast gro inh: inactive; RAM network inh: inactive; L major viab: 51; ABCG2 inh: inactive; Lmaj promast 1uM: inactive

How did O=C(CCn1nnc2ccccc21)N1CCC(O)(c2cccc(F)c2)CC1 do in these assays?
ABCB1 block: inactive; WT yeast gro inh: inactive; RAM network inh: inactive; L major viab: inactive; ABCG2 inh: inactive

How did COc1ccc(NS(=O)(=O)c2cc(NC(=O)c3nc4nc(C)cc(C)n4n3)ccc2C)cc1 do in these assays?
ABCB1 block: inactive; WT yeast gro inh: inactive; RAM network inh: inactive; L major viab: 72; ABCG2 inh: inactive; Lmaj promast 1uM: inactive

What do the screens show for `S=c1[nH]ccn1-c1cccc(Cl)c1`?
ABCB1 block: inactive; WT yeast gro inh: inactive; RAM network inh: inactive; L major viab: 59; ABCG2 inh: inactive; Lmaj promast 1uM: inactive

Results for Cc1[nH]c2ccccc2c1C(c1ccccn1)N1CCC(C(N)=O)CC1 (stereo not drawn) ?
ABCB1 block: inactive; WT yeast gro inh: inactive; RAM network inh: inactive; L major viab: 60; ABCG2 inh: inactive; Lmaj promast 1uM: inactive

How did CCCN1C(=O)/C(=C/c2ccc3c(c2)OCO3)NC1=S do in these assays?
ABCB1 block: inactive; WT yeast gro inh: inactive; RAM network inh: inactive; L major viab: inactive; ABCG2 inh: inactive

Results for Cc1cc(/C=C2\Sc3ccccc3N2C)cc(C)[n+]1CC1CCCO1 (stereo not drawn) ?
ABCB1 block: inactive; WT yeast gro inh: inactive; RAM network inh: inactive; L major viab: 101; ABCG2 inh: inactive; Lmaj promast 1uM: 101

What do the screens show for `CCOc1ccc(S(=O)(=O)N2Cc3ccccc3CC2C(=O)NCCCn2ccnc2)cc1` (stereo not drawn)?
ABCB1 block: inactive; WT yeast gro inh: inactive; RAM network inh: inactive; L major viab: 98; ABCG2 inh: inactive; Lmaj promast 1uM: inactive

What do the screens show for `O=C(NC(=S)Nc1cc(C(F)(F)F)ccc1N1CCOCC1)c1sc2ccccc2c1Cl`?
ABCB1 block: inactive; WT yeast gro inh: inactive; RAM network inh: inactive; L major viab: inactive; ABCG2 inh: inactive

Results for CCOc1ncccc1C(=O)Nc1nc(SC)ns1 ?
ABCB1 block: inactive; WT yeast gro inh: inactive; RAM network inh: inactive; L major viab: inactive; ABCG2 inh: inactive

How did Cc1ccc(CNC(=O)c2cn(C3CCCCC3)c(=O)c3c2c2ccccc2n3C)o1 do in these assays?
ABCB1 block: inactive; WT yeast gro inh: inactive; RAM network inh: inactive; L major viab: 53; ABCG2 inh: inactive; Lmaj promast 1uM: inactive

How did Cc1ccc(Oc2ccc(S(=O)(=O)N3CCOCC3)cc2C(N)=O)c(-n2nc3ccccc3n2)c1 do in these assays?
ABCB1 block: inactive; WT yeast gro inh: inactive; RAM network inh: inactive; L major viab: 54; ABCG2 inh: inactive; Lmaj promast 1uM: inactive

How did Cc1cc2cc(CNS(=O)(=O)c3ccc4ccccc4c3)ccc2n1C do in these assays?
ABCB1 block: inactive; WT yeast gro inh: inactive; RAM network inh: inactive; L major viab: inactive; ABCG2 inh: inactive

How did COc1ccc2nc(-c3ccccc3)[nH]c2c1 do in these assays?
ABCB1 block: inactive; RAM network inh: inactive; L major viab: 69; ABCG2 inh: inactive; Lmaj promast 1uM: inactive

How did CN(C)/C=C(\C#N)C(=O)Nc1ccc(O)cc1F do in these assays?
ABCB1 block: inactive; WT yeast gro inh: inactive; RAM network inh: inactive; L major viab: inactive; ABCG2 inh: inactive

How did COc1ccc(Cn2c(-c3ccc(OC)cc3)nc3ccccc32)cc1 do in these assays?
ABCB1 block: inactive; WT yeast gro inh: inactive; RAM network inh: inactive; L major viab: 62; ABCG2 inh: inactive; Lmaj promast 1uM: 63

Results for CC(C)c1ccc(OCc2cccc(C(=O)N/N=C/c3cccnc3)c2)cc1 ?
ABCB1 block: inactive; WT yeast gro inh: inactive; RAM network inh: inactive; L major viab: inactive; ABCG2 inh: inactive

What do the screens show for `CN1CCCCc2c1[nH]c1ccccc1c2=O`?
ABCB1 block: inactive; WT yeast gro inh: inactive; RAM network inh: inactive; L major viab: 98; ABCG2 inh: inactive; Lmaj promast 1uM: inactive

Results for Cc1ccc(C)c(-n2cc(CN3CCCN(C=O)CC3)c(-c3ccccc3)n2)c1 ?
ABCB1 block: inactive; WT yeast gro inh: inactive; RAM network inh: inactive; L major viab: inactive; ABCG2 inh: inactive

What do the screens show for `Oc1ccc2[nH]ccc2c1`?
ABCB1 block: inactive; WT yeast gro inh: inactive; RAM network inh: inactive; L major viab: 87; ABCG2 inh: inactive; Lmaj promast 1uM: inactive

How did CCOC(=O)C1(Cc2cccc(OC)c2)CCN(Cc2ccc(C)s2)CC1 do in these assays?
ABCB1 block: inactive; WT yeast gro inh: inactive; RAM network inh: inactive; L major viab: inactive; ABCG2 inh: inactive

Results for Cc1ccc(N2C(=O)CN(Cc3sccc3C)C2=S)cc1C ?
ABCB1 block: inactive; WT yeast gro inh: inactive; RAM network inh: inactive; L major viab: inactive; ABCG2 inh: inactive

Results for C/C(=N\NC(=O)COc1ccc(C#N)cc1)c1ccc(N2CCOCC2)cc1 ?
ABCB1 block: inactive; WT yeast gro inh: inactive; RAM network inh: inactive; L major viab: inactive; ABCG2 inh: inactive

How did COc1ccc(N(C(=O)c2ccccc2)S(=O)(=O)c2cccs2)cc1 do in these assays?
ABCB1 block: inactive; WT yeast gro inh: inactive; RAM network inh: inactive; L major viab: inactive; ABCG2 inh: inactive

What do the screens show for `Cc1ccc(C(CCN)c2ccco2)cc1` (stereo not drawn)?
ABCB1 block: inactive; WT yeast gro inh: inactive; RAM network inh: inactive; L major viab: 98; ABCG2 inh: inactive; Lmaj promast 1uM: inactive

How did COc1ccc(CSc2nnnn2-c2ccccc2)cc1 do in these assays?
ABCB1 block: inactive; WT yeast gro inh: inactive; RAM network inh: inactive; L major viab: 100; ABCG2 inh: inactive; Lmaj promast 1uM: inactive

How did C=CCSc1nc2sc(C)c(C)c2c(=O)n1N do in these assays?
ABCB1 block: inactive; WT yeast gro inh: inactive; RAM network inh: inactive; L major viab: inactive; ABCG2 inh: inactive

Results for Nc1n[nH]c(-c2ccccc2[N+](=O)[O-])n1 ?
WT yeast gro inh: inactive; RAM network inh: inactive; L major viab: 60; ABCG2 inh: inactive; Lmaj promast 1uM: inactive

How did CCN(CC)S(=O)(=O)c1ccc(C)c(NC(=O)CSc2nc3ccc(C)cc3[nH]2)c1 do in these assays?
ABCB1 block: inactive; WT yeast gro inh: inactive; RAM network inh: inactive; L major viab: inactive; ABCG2 inh: inactive

What do the screens show for `CC(=O)/C=C/n1c(=S)oc2ccccc21`?
ABCB1 block: inactive; WT yeast gro inh: inactive; RAM network inh: inactive; L major viab: 100; ABCG2 inh: inactive; Lmaj promast 1uM: inactive
